Screening data: PubChem BioAssay, several laboratories
Hits are enriched below; roughly 2.6% of the tested compounds scored in any of these assays.
ASAP1 GAP inh = blocks human ASAP1-stimulated Arf1 GTP hydrolysis. Q9ULH1. GDP FP detection. inhibition, % at 16.5 µM. 360,000 compounds, 0.19% hits; in the data active = inhibition above about 25%;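 also: 0% = vehicle with enzyme and substrate and 100% = no enzyme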
Target sequence (Q9ULH1 325-724 limits assumed): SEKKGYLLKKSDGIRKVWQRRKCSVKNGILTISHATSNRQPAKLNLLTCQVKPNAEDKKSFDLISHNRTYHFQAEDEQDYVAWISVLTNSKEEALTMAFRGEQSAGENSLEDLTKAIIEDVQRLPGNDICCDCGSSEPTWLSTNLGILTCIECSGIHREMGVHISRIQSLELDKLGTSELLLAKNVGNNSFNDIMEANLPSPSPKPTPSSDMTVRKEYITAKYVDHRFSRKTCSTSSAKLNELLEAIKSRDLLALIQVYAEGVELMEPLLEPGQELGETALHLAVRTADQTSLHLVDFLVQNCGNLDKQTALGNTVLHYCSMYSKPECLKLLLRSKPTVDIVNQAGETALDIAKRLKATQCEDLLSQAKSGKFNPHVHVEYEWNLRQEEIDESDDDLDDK
esBAF inh = SWI/SNF esBAF complex inhibition; reporter increase, % at 12.5 µM; AID 602393; mouse ES cells, Bmi1-luciferase knock-in reporter, 24 h; 100% = twice the neutral-well signal; 350,000 compounds, 2% hits; in the data active = activation above about 40%; inconclusive = no clear call, values can overlap the other calls;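 also: 0% = median of the plate's neutral control wells and 100% = double that signal; a rise in the Bmi1 reporter signal indicates esBAF inhibition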
SMARCA2 act = activators of SMARCA2 function | MG213 cells, MMTV-luciferase reporter, dexamethasone, overnight | activation, % at 9.1 µM | 370,000 compounds, 1% hits | AID 652017; in the data active = activation above about 7.8%;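 also: 0% = vehicle wells and 100% = reference activator wells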
ARFGAP1 inhibitor = inhibitors of rat ARFGAP1; inhibition, % at 16.5 µM; 360,000 compounds, 0.26% hits; AID 651572; Q62848; Arfgap1-stimulated ARF1 GTP hydrolysis, GDP FP detection;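 active = inhibition above a per-plate limit, mean inhibition of low control wells plus 3 SD, cut at about 25% in these data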;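 also: 0% = DMSO wells with enzyme and 100% = wells lacking Arfgap1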
Target sequence (Q62848 1-136 limits assumed): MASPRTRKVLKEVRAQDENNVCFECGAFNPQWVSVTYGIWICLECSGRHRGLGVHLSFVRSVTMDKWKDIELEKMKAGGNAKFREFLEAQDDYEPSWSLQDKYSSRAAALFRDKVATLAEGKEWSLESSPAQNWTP
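Material – truncated rat Arfgap1 GAP domain · Buffer or medium – HEPES-based buffer, pH 7.5 · Reagent – human ARF1(Δ1-17)-GTP substrate · Dosing – 16.5 µM single point, 1.26% DMSO · Schedule – GTP hydrolysis reaction 2 h at 25 °C · Technique – GDP detection by fluorescence polarization · Benchmarks – No-Arfgap1 wells (100%) versus DMSO full-reaction wells (0%) · Repeats – single replicate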
Ring1 derepress = esBAF inhibition confirmed by Ring1 de-repression; fold change at 33 µM; shares compounds with esBAF inh; mouse ESC E14, Ring1 mRNA RT-qPCR fold change; 550 tested, under 10 active;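 active = Ring1 gene expression raised more than 2-fold over untreated cells in both replicates at either tested dose; inconclusive = only one replicate above 2-fold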;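 also: Ring1 transcript normalised to actin housekeeping signal by TaqMan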
esBAF Fgf4 qPCR = represses Fgf4 in mouse ESCs, confirming esBAF inhibition; shares compounds with esBAF inh; Fgf4 expression fold change at 33 µM; mouse ESC E14, Fgf4 mRNA qPCR fold change; active compounds read low; 550 compounds, 4% hits;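 active = Fgf4 expression under 0.8 fold of control in both repeat measurements at one or both tested doses; inconclusive = under 0.8 fold in just a single repeat measurement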;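 also: Fgf4 transcript normalised to actin in duplex TaqMan qPCR; cells exposed to compound for 24 h before lysis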
esBAF Bmi1 qPCR = de-represses Bmi1 in mouse ESCs, confirming esBAF inhibition; shares compounds with esBAF inh; mouse ESE14 ES cells, Bmi1 mRNA qPCR fold; active compounds read high; fold change at 33 µM; 550 tested, under 10 active; AID 743180;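 active = Bmi1 expression fold change above 6 at either tested concentration, seen in replicate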;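 also: higher fold means more Bmi1 de-repression and stronger esBAF inhibition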
A549 cytotox = cytotoxicity in A549 cells. plate reader. 550 tested, under 10 active. cell viability change % (negative = cytotoxic), % at 25 µM, hits read low. AID 743188. shares compounds with esBAF inh; call rule not given here
HepG2 cytotox SP = HepG2 cell cytotoxicity at single point; AID 743189; shares compounds with esBAF inh; activity change, negative = inhibition, % at 25 µM; 550 compounds, 4% hits; plate reader; active compounds read low; in the data active = activity change below about -50%
HEK293 tox SP = kills or reduces viability of HEK293 cells. shares compounds with esBAF inh. HEK293 cytotoxicity, plate reader. activity change, negative = inhibition, % at 25 µM, hits read low. 550 compounds, 3% hits. AID 743190; in the data active = activity change below about -38%, passing the limit was not always enough
ASAP1 inh confirm = ASAP1 inhibition confirmed; 620 compounds, 37% hits; inhibition, % at 16.5 µM; shares compounds with ASAP1 GAP inh; ASAP1-stimulated Arf1 GTPase, GDP fluorescence polarization;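 active = mean inhibition over triplicates exceeds the hit threshold derived for the earlier primary screening run, cut at about 25% in these data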
SMARCA2 conf = SMARCA2 activation, confirmation screen. shares compounds with SMARCA2 act. MG213 cells, MMTV-luciferase with dexamethasone, luminescence, overnight; MG213 cells expressing E1A, Rb sequestered; DMSO wells 0%, reference activator 100%. activation, % at 9.1 µM. 3,500 compounds, 30% hits;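 active = activation above its plate's cutoff, the mean activation of tested wells plus 3 SD, cut at about 7.9% in these data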
GAL4-VP16 Luc = GAL4-VP16 reporter activation counter-screen | HEK293 GAL4-VP16 pG5luc reporter, luciferase luminescence; scaled: DMSO wells 0%, SAHA wells 100% | 3,500 compounds, 41% hits | activation, % at 9.1 µM | AID 686939 | shares compounds with SMARCA2 act;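 active = activation above the solvent-only control well mean plus 3 SD, averaged across control plates, cut at about 5.2% in these data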
The depositor's hits bear a star; ? = inconclusive; nt = no result given; ! = not active in a repeat.

SMILES	ASAP1 GAP inh	esBAF inh	SMARCA2 act	ARFGAP1 inhibitor	Ring1 derepress	esBAF Fgf4 qPCR	esBAF Bmi1 qPCR	A549 cytotox	HepG2 cytotox SP	HEK293 tox SP	SMARCA2 conf	GAL4-VP16 Luc	others
C[C@H](CO)N1C[C@H](C)[C@@H](CN(C)S(C)(=O)=O)Oc2ccc(NS(=O)(=O)c3cccs3)cc2CC1=O	nt	0	nt	nt	nt	nt	nt	nt	nt	nt	nt	nt
CCCc1cc(=O)[nH]c(SCC(=O)N2CCN(S(=O)(=O)c3ccccc3)CC2)n1	-3	nt	0	8	nt	nt	nt	nt	nt	nt	nt	nt
Cc1ccc2c(CN(C)Cc3ccccc3)cc(=O)oc2c1	-3	88*	11*	6	1.1	0.95	1.5	-12	-6	-22	12*	11*
Cc1ccsc1C1NC(=O)c2c(sc3c2CCN(C)C3)N1 (stereo not drawn)	-8	20	0	12	nt	nt	nt	nt	nt	nt	nt	nt
CCOc1ccc(N(CC(=O)Nc2cc(C)cc(C)c2)S(C)(=O)=O)cc1	4	?	-2	0	nt	nt	nt	nt	nt	nt	nt	nt
Cc1cc2ccccn2c1C(=O)c1ccc(Cl)cc1	-10	5	3	0	nt	nt	nt	nt	nt	nt	nt	nt
O=C(COc1ccc(/C=N/NC(=O)c2ccncc2)cc1)Nc1cccc([N+](=O)[O-])c1	29*	-1	5	7	nt	nt	nt	nt	nt	nt	nt	nt	ASAP1 inh confirm=8
c1ccc2nc3c(ccc4ccccc43)cc2c1	-9	70*	15*	9	0.92	1	1.1	-12	31	-17	5	7.7*
COc1c(C(=O)NNC(=O)c2ccccc2)csc1Br	4	56*	16*	1	1.2	0.9	1.7	5	-38	2	3	7.0*
O=C(Nc1ccc2oc(=O)ccc2c1)c1ccc(-c2ccc(Cl)cc2)o1	48*	nt	1	7	nt	nt	nt	nt	nt	nt	nt	nt	ASAP1 inh confirm=69*
O=C(Nc1sc2c(c1C(=O)O)CCCCC2)c1ccco1	-4	11	2	7	nt	nt	nt	nt	nt	nt	nt	nt
O=C1c2ccccc2CN1c1ccccc1	-9	55*	9.7*	-7	1.3	1	1.6	-14	-32	-23	11*	9.8*
Cc1ccc(OCCCn2c(=O)sc3ccccc32)cc1	4	15	0	9	nt	nt	nt	nt	nt	nt	nt	nt
C[C@@H]1CN([C@@H](C)CO)C(=O)Cc2cc(NC(=O)Cc3cn(C)c4ccccc34)ccc2O[C@H]1CN(C)C(=O)Nc1ccc(F)cc1	nt	3	nt	nt	nt	nt	nt	nt	nt	nt	nt	nt
COc1ccc(-c2cc(C(=O)Nc3ccc(NC(C)=O)cc3)[nH]n2)c(C)c1	14	61*	9.6*	4	1.2	1	1.5	-12	1	-11	3	2
C[C@@H]1CCCCO[C@@H](CN(C)C(=O)Nc2ccc(F)cc2)[C@@H](C)CN([C@H](C)CO)C(=O)c2cc(NC(=O)CCC(F)(F)F)ccc2O1	nt	1	nt	nt	nt	nt	nt	nt	nt	nt	nt	nt
O=c1c2cccc3c2c(nn1CN1CCOCC1)-c1ccccc1-3	nt	0	nt	nt	nt	nt	nt	nt	nt	nt	nt	nt
COc1ccc(-c2noc(-c3ccccc3C(=O)Nc3cccc(OC)c3)n2)cc1	-6	12	3	13	nt	nt	nt	nt	nt	nt	nt	nt
COc1ccc(NC(=O)c2cc(F)cc(F)c2)cc1Cl	-14	58*	9.0*	5	1.4	1.1	1.5	-7	-11	0	1	3
CN(C)c1ccc(-c2[nH][nH]c(=O)c2NC(=O)c2ccc3ccccc3n2)cc1	36*	-2	4	-7	nt	nt	nt	nt	nt	nt	nt	nt	ASAP1 inh confirm=0
COC(=O)c1sc(NC(=O)c2ccc(C)o2)nc1C	-6	nt	3	-10	nt	nt	nt	nt	nt	nt	nt	nt
Cc1cccc(NC(=O)c2ccccn2)c1C	-6	63*	8.3*	-2	0.79	1	1.2	-14	-6	-17	13*	8.4*
CC(C)CCNC(=O)C1CC(c2cccc([N+](=O)[O-])c2)=NO1 (stereo not drawn)	-18	6	-1	1	nt	nt	nt	nt	nt	nt	nt	nt
COc1ccc(C(=O)Nc2ccc(OCC(F)(F)C(F)F)c(C(F)(F)F)c2)cc1OC	26*	nt	-2	-3	nt	nt	nt	nt	nt	nt	nt	nt	ASAP1 inh confirm=26*
COCC(=O)Nc1ccc2c(c1)C(=O)N(C)C[C@H](OC)[C@H](C)CN(Cc1ccccc1OC)[C@@H](C)CO2	nt	0	nt	nt	nt	nt	nt	nt	nt	nt	nt	nt
SMILES	ASAP1 GAP inh	esBAF inh	SMARCA2 act	ARFGAP1 inhibitor	Ring1 derepress	esBAF Fgf4 qPCR	esBAF Bmi1 qPCR	A549 cytotox	HepG2 cytotox SP	HEK293 tox SP	SMARCA2 conf	GAL4-VP16 Luc	others
Cc1cc(C(=O)COC(=O)c2ccc(NC(=O)CC#N)cc2)c(C)n1-c1ccc(OC(F)F)cc1	6	nt	-7	7	nt	nt	nt	nt	nt	nt	nt	nt
O=C(Nc1ccccc1)N[C@H]1CC[C@@H](CCn2cc(C3(O)CCCC3)nn2)O[C@@H]1CO	nt	-2	nt	nt	nt	nt	nt	nt	nt	nt	nt	nt
O=C(N/N=C/C(Br)=C/c1ccccc1)c1ccc([N+](=O)[O-])cc1	48*	0	-1	4	nt	nt	nt	nt	nt	nt	nt	nt	ASAP1 inh confirm=78*
CN1CCN(C(=O)c2cccc(-c3ccc4nccn4c3)c2)CC1	7	-6	-5	-3	nt	nt	nt	nt	nt	nt	nt	nt
CNC[C@H]1Oc2c(NC(=O)NC(C)C)cccc2C(=O)N([C@H](C)CO)C[C@H]1C	nt	-1	nt	nt	nt	nt	nt	nt	nt	nt	nt	nt
COc1ccc(Nc2nc(C)c(C(C)=O)s2)cc1	-7	82*	8.2*	-4	1.2	0.88	1.4	-5	-8	0	2	10*
CC(=O)C1C(c2ccc(C)cc2)c2c(n[nH]c2C)CC1(C)O (stereo not drawn)	43*	-3	1	-10	nt	nt	nt	nt	nt	nt	nt	nt	ASAP1 inh confirm=1
O=C(CSc1ncnc2scc(-c3ccccc3)c12)N1CCN(Cc2ccc3c(c2)OCO3)CC1	31*	2	-2	11	nt	nt	nt	nt	nt	nt	nt	nt	ASAP1 inh confirm=46*
COc1ccc2c(c1OC)C(=O)OC2Nc1nc(-c2cc3cc(Br)ccc3oc2=O)cs1 (stereo not drawn)	13	65*	9.2*	12	0.99	1	1.5	-17	-35	-18	12*	7.9*
COC(=O)c1sccc1NC(=O)c1ccc(OC)cc1	3	76*	17*	-2	1.3	1	1.9	-19	-13	-6	5	0
